# SIRT5 block = blocks human SIRT5 desuccinylation of peptide | Q9NXA8 | inhibition, % at 15 µM | hit rate 1.1% among 330,000 | Purified SirT5, succinyl-peptide AMC, trypsin-coupled fluorescence; in the data active means inhibition above about 15%
# FN deposit inh = fibronectin deposition inhibition; hit rate 0.086% among 350,000; AID 743247; AH1F fibroblasts, Alexa488-fibronectin deposition fluorescence, overnight; inhibition, % at 12.6 µM;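 active means mean inhibition across replicates of 30% or more, regardless of how many single replicates reach that level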;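 further: positive control wells lacked labelled fibronectin entirely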
#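 Test system: AH1F fibroblast monolayer depositing Alexa488-labelled fibronectin into matrix. Input: 10000 cells per well. Technique: fluorescence, ex 485 nm, em 525 nm. Buffer or medium: DMEM plus 2% serum, read in PBS. Timing: 1 h cell adhesion before compound, then overnight fibronectin incubation. Compound: single dose, pinned. Read-out basis: inhibition from reduced deposited-fibronectin fluorescence.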
# ERp5 block = ERp5 (human) disulfide isomerase inhibition. hit rate 0.05% among 350,000. ERp5 insulin aggregation, absorbance 650 nm, 90 min. inhibition, % at 9.99 µM. AID 651711. Q15084;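 active means mean replicate inhibition above about 25%, with every replicate also reaching it, limit read from the data, passing the limit was not always enough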
# PDI turbidity = PDI (human) enzyme inhibition; PDI insulin aggregation turbidity, A650, 90 min; inhibition, % at 10 µM; hit rate 0.052% among 350,000; AID 588391;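 active means mean inhibition across replicates of 30% or more, whatever share of single replicates reach that level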
# MLL AF4-AF9 inh = blocks AF4 peptide binding to human AF9; AID 651704; hit rate 0.47% among 350,000; inhibition, % at 10 µM; AlphaScreen, biotin-AF4 peptide binding to FLAG-AF9;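 active means every replicate reaching a set inhibition limit, whatever the replicate mean, cut at about 25% in these data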;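 further: 0% = plate neutral control median and 100% = total signal loss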
# Target sequence (P42568 whole entry, looked up): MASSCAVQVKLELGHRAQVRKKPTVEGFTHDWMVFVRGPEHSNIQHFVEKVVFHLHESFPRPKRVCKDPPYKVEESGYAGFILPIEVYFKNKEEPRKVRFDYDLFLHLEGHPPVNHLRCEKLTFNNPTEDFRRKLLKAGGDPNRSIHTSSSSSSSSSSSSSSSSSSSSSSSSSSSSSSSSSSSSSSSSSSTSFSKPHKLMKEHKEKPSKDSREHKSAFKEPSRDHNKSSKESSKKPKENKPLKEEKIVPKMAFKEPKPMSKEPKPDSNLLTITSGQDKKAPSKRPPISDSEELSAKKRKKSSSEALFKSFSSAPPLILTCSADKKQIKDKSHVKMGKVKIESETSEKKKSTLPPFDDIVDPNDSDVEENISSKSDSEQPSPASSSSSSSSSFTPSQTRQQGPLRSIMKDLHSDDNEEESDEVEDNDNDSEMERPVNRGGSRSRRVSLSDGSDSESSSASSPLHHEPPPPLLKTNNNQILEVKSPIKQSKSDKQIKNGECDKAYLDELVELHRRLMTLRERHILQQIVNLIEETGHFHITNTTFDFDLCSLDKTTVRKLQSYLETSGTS
# Active calls of the source: *; nt = not tested or not shown; ! = not active in a repeat. Only some compounds are listed: those with a hit (about 1.3% of all), similar ones and a draw of the others.
SMILES,SIRT5 block,FN deposit inh,ERp5 block,PDI turbidity,MLL AF4-AF9 inh
Cc1ccc(NC(=O)C2(C)CCN2C(=O)C2(c3ccc(Cl)cc3)CC2)cc1 (stereo unspecified),-2,6,1,15,-2
CC(C)NC(=O)NCC[C@H]1CC[C@@H](NS(=O)(=O)c2ccc(-c3ccccc3)cc2)[C@H](CO)O1,31*,nt,-1,nt,8
C#CCOCCOCCOCCNc1nc(N2CCN(C(=O)[C@H]([C@@H](C)CC)n3cc([C@@H](N)CC(C)C)nn3)CC2)nc(N2CCN(C(=O)[C@H](Cc3ccc(O)cc3)n3cc([C@@H](N)CC(C)C)nn3)CC2)n1,3,1,0,nt,28*
Oc1ccc(C=NNc2ccccn2)c(O)c1,7,18,0,8,42*
CN(C(=O)c1ccccc1Cl)c1ccccc1C(=O)NCc1ccccc1,-3,2,-3,-1,0
C[C@H]1CN([C@@H](C)CO)S(=O)(=O)c2ccc(-c3cccc(C(=O)N(C)C)c3)cc2O[C@@H]1CN(C)Cc1ccc2c(c1)OCO2,15*,nt,-3,nt,3
COc1ccccc1N1CCN(CC(=O)Nc2c(C)n(C)n(-c3ccccc3)c2=O)CC1,29*,4,-3,-1,0
C[C@@H]1CCCCO[C@H](CN(C)C(=O)CCCN(C)C)[C@@H](C)CN([C@@H](C)CO)C(=O)c2cc(N(C)C)ccc2O1,16*,nt,1,nt,-2
C[C@H]1CN([C@@H](C)CO)S(=O)(=O)c2ccc(C#CC(C)(C)O)cc2O[C@H]1CN(C)Cc1ccc(-c2ccccc2)cc1,23*,-5,1,nt,6
CCCNC(=O)Nc1ccc2c(c1)C(=O)N(C)C[C@H](OC)[C@H](C)CN(Cc1ccc(-c3ccccn3)cc1)[C@H](C)CO2,15*,-7,6,nt,7
CC1COCC(C)N1C(=O)c1cccnc1 (stereo unspecified),-1,-9,0,-1,-3
CCn1c(-c2ccccc2)csc1=Nc1ccc(O)cc1,-2,-1,-2,-25,49*
COc1cccc(C2C(C#N)=C(N)OC3=C2C(=O)CCC3)c1OC(=O)c1ccco1 (stereo unspecified),nt,nt,nt,10,nt
O=C(NCCc1cccs1)c1ccc(Cl)c(Cl)c1,-1,2,6,0,-3
CSc1nncn1/N=C/c1ccc2c(c1)OCO2,nt,-32,nt,-1,nt
C[C@H](O)C#Cc1ccc([C@@H]2[C@H]3CN(C(=O)Nc4ccccc4)CCCCN3[C@H]2CO)cc1,4,nt,0,nt,-13
Cn1cc(CN2CCC(C(=O)NC(c3ccc(-c4ccccc4)cc3)c3cnccn3)CC2)c2ccccc21 (stereo unspecified),nt,6,-2,8,26*
Fc1ccccc1COc1ccc(/C=N/n2cnnc2)cc1,nt,-3,nt,2,nt
C/C(=N\Nc1ccc(C(=O)O)cc1)c1ccc(Cl)s1,23*,4,-2,8,4
CO[C@H]1CN(C)C(=O)c2ccc(NS(=O)(=O)CC(F)(F)F)cc2OC[C@@H](C)N(C)C[C@H]1C,-3,-6,3,nt,-2
CCOC(=O)CNC(=O)C1CCC(CNS(=O)(=O)c2cccc3nsnc23)CC1 (stereo unspecified),0,-11,3,-1,2
C#CCOCCOCCOCCNc1nc(N2CCN(C(=O)C([C@@H](C)O)n3cc([C@@H](N)CCCCN)nn3)CC2)nc(N2CCN(C(=O)[C@H](CO)n3cc([C@@H](N)C(C)C)nn3)CC2)n1 (stereo partly specified),-3,7,-2,-54,54*
C[C@@H]1CN([C@@H](C)CO)C(=O)c2cc(C#CCN(C)C)cnc2O[C@@H]1CN(C)Cc1ccc(-c2ccccc2)cc1,-4,nt,-4,nt,23
CCOc1ccc(-c2nnc(SCC(=O)N3CCNC3=O)o2)cc1,-2,-2,-3,-12,28*
CC(C)(C)OC(=O)N1CCC[C@H]1C(=O)N1CCC[C@H]1C(=O)NCc1ccc(F)cc1F,17*,-4,-4,nt,-3
SMILES,SIRT5 block,FN deposit inh,ERp5 block,PDI turbidity,MLL AF4-AF9 inh
O=C(Nc1nc(-c2ccc(Cl)cc2Cl)cs1)c1ccc(OCC2CCCO2)cc1 (stereo unspecified),112*,7,3,6,-7
C=CC[C@@H](CC(=O)N[C@H](CO)Cc1ccccc1)C(=O)N[C@@H](COC(=O)[C@@H](CC=C)CC(=O)OC(C)(C)C)Cc1ccccc1,18*,-13,3,3,-2
CC(C)(C)c1cc2nc3c(c(=O)n2[nH]1)CN(Cc1ccccc1)C3=O,-10,-8,-1,-2,nt
COc1ccc(N2CCN(CC(O)COC(c3ccc(F)cc3)c3ccc(F)cc3)CC2)cc1 (stereo unspecified),-4,-1,2,3,27*
O=C(NCc1n[nH]c(=S)n1-c1ccccc1)c1cccs1,5,6,0,13,1
CCn1c(NC(=O)c2ccc(C)cc2)c2ccccc2nc1=O,nt,nt,nt,1,nt
O=C(O)c1cccc(-n2cccc2/C=C2/NC(=O)N(c3ccc(Cl)cc3)C2=O)c1,44*,-3,19,3,-23
CC(C)C[C@H]1COc2cc(N3CC[C@H](O)C3)ccc2S(=O)(=O)N1,33*,7,-8,nt,0
Cc1nn(Cc2cccc(C(=O)O)c2)c(C)c1[N+](=O)[O-],4,-9,3,-1,-7
CCS(=O)(=O)N1CC2(CN(Cc3cccc(Cl)c3)[C@H](CO)c3c2c2ccc(OC)cc2n3C)C1,26*,3,-4,nt,11
CCN1CCN(C(=O)C(C)Nc2ccc(OC)cc2OC)CC1 (stereo unspecified),15*,-2,1,-2,26*
COc1ccccc1-c1cccc(-c2nc(C(=O)Nc3nccs3)cc3c2[C@@H](CCO)N(C(=O)CC2CC2)C3)c1,16*,15,1,nt,-2
CC(=O)N(C)C[C@@H]1Oc2ncc(C#Cc3cccc(F)c3)cc2C(=O)N([C@H](C)CO)C[C@H]1C,21*,-2,5,nt,1
O=C(/C=C/c1cccs1)NC1CC1,3,nt,3,-5,0
CCN(CC)c1ccc2nc3ccccc3[n+](CC)c2c1,nt,nt,nt,-4,nt
CC(C)(CO)NC(=S)NCc1ccco1,30*,1,0,1,1
O=[N+]([O-])c1cc2cccnc2c2ncccc12,-1,9,nt,0,-1
COc1ccccc1/C=N/NC(=O)C(=O)Nc1ccccc1OC(F)(F)C(F)F,nt,6,0,-7,6
COc1ccc(S(=O)(=O)N2CCCCN3[C@@H](CO)[C@H](c4ccc(C#CC(C)C)cc4)[C@@H]3C2)cc1,15*,nt,-1,nt,3
CC(SC(=S)N1CCCC1)C(=O)O (stereo unspecified),20*,7,8,-11,-2
C[C@@H]1CN([C@H](C)CO)C(=O)Cc2cc(NS(=O)(=O)c3ccc(F)cc3)ccc2O[C@@H]1CN(C)S(=O)(=O)c1cn(C)cn1,-6,nt,27*,nt,5
NC(=O)c1ccc2c(=O)n3c(-c4cc(Cl)c(N)c(Cl)c4)csc3nc2c1,nt,9,-2,-3,-5
Cc1noc(C)c1S(=O)(=O)N(C)C[C@H]1OCCCC[C@H](C)Oc2ccc(NC(=O)C3CCCCC3)cc2C(=O)N([C@H](C)CO)C[C@@H]1C,0,nt,-11,nt,2
Cc1ccc(NC(=O)CN(C)C(=O)CSc2ncc(C(F)(F)F)cc2Cl)cc1,nt,nt,nt,-8,nt
O=C(NN=Cc1ccc(F)c(F)c1)c1ccc(NS(=O)(=O)c2cccs2)cc1,3,0,3,-8,33*
Cc1ccc(S(=O)(=O)N[C@@H]2CC[C@H](CCNC(=O)c3ccc4c(c3)OCO4)O[C@@H]2CO)cc1,3,nt,-4,nt,-1
